Data from ChEMBL document CHEMBL4610031, “Design, synthesis and biological evaluation of Proteolysis Targeting Chimeras (PROTACs) as a BTK degraders with improved pharmacokinetic properties” (Bioorg Med Chem Lett, 2020).

Experiments:
[1] = target: T1, Protein cereblon/Tyrosine-protein kinase BTK (Homo sapiens, UniProt Q06187+Q96SW2); assay: Protac activity at CRBN/BTK in human NAMALWA cells assessed as induction of BTK protein degradation incubated for 24 hrs by immunoblotting method relative to control; type: cell-based; settings: NAMALVA
Method in brief: (§1)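 NAMALWA cells were grown in RPMI 1640 with 10% FBS, streptomycin and penicillin at 37 °C, 5% CO2. 2 × 10^6 cells per concentration were treated 24 h, rinsed in cold PBS, and lysed in Tris pH 8.0/deoxycholate/Triton X-100 with protease and phosphatase inhibitors.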
Target sequence in this assay (Q06187 2-659 limits assumed): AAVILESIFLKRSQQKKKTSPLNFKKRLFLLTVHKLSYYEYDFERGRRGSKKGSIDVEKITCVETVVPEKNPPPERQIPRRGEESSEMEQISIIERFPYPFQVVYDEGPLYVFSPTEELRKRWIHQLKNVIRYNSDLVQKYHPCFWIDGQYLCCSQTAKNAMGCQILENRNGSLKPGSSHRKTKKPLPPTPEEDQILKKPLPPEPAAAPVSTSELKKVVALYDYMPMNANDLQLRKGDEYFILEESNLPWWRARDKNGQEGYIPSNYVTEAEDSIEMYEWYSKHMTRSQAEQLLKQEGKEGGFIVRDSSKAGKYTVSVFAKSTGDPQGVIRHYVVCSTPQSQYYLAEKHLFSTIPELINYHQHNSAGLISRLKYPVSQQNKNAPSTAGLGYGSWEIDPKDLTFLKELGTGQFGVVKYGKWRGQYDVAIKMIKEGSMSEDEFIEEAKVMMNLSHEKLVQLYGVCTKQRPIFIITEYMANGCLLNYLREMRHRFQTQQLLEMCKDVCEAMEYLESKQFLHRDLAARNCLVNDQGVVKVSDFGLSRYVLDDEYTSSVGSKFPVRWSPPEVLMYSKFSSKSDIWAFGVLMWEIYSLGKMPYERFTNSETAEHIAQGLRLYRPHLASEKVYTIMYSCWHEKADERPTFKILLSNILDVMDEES
Target sequence in this assay (Q96SW2 whole entry partner): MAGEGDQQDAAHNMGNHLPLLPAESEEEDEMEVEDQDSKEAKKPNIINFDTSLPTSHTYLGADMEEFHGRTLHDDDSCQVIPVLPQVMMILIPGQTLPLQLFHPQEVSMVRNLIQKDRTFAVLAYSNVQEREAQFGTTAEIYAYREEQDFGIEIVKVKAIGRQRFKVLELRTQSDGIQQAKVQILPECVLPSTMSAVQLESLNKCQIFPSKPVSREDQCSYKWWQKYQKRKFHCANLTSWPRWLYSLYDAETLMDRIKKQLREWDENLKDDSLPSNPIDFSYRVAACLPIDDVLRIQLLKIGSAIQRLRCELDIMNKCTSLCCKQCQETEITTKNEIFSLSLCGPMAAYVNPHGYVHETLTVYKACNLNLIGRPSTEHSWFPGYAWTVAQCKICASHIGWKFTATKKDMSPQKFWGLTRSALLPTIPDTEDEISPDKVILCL

[2] = Tmax in mouse at 1 mg/kg, iv; type: ADME, organism-based; settings: in vivo
[3] = target: T1, Protein cereblon/Tyrosine-protein kinase BTK; assay: Protac activity at CRBN/BTK in human NAMALWA cells assessed as induction of BTK protein degradation incubated for 24 hrs by immunoblotting method; type: cell-based; settings: namalva; method in brief: as §1
Target sequence in this assay (Q06187 whole entry): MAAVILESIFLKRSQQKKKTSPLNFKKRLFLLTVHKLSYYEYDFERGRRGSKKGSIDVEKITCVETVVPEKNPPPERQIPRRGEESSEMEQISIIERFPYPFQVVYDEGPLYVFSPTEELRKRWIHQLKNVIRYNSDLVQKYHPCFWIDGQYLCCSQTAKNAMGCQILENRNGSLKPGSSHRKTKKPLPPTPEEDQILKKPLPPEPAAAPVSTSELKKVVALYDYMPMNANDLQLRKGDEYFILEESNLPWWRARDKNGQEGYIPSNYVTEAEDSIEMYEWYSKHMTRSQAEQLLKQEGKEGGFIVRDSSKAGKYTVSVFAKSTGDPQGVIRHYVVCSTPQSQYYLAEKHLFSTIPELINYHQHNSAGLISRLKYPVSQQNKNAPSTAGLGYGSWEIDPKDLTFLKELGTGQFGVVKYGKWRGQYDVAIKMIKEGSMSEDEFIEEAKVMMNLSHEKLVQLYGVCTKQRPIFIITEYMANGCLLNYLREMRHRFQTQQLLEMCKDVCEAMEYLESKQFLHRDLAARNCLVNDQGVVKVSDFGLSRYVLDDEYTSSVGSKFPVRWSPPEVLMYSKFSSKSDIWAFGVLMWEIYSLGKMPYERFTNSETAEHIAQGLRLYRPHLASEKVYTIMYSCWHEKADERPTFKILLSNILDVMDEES
Target sequence in this assay (Q96SW2 whole entry): as the sequence (Q96SW2 whole entry partner) above

[4] = AUClast in mouse at 1 mg/kg, iv; type: ADME, organism-based; design: dose 1 mg/kg, time 0 - last, route intravenous; settings: in vivo
[5] = target: T2, von Hippel-Lindau disease tumor suppressor/Tyrosine-protein kinase BTK (Homo sapiens, UniProt Q06187+P40337); assay: Protac activity at VHL/BTK in human NAMALWA cells assessed as induction of BTK protein degradation incubated for 24 hrs by immunoblotting method; type: cell-based; settings: namalva; method in brief: as §1
Target sequence in this assay (Q06187 whole entry): as the sequence (Q06187 whole entry) above
Target sequence in this assay (P40337 whole entry): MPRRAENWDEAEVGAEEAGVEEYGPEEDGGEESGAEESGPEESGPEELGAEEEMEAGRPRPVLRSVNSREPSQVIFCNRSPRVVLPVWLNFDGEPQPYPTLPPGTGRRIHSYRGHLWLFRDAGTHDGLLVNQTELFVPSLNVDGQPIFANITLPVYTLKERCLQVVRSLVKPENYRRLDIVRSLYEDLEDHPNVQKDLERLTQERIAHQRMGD

[6] = target: T2, von Hippel-Lindau disease tumor suppressor/Tyrosine-protein kinase BTK; assay: Protac activity at VHL/BTK in human NAMALWA cells assessed as induction of BTK protein degradation incubated for 24 hrs by immunoblotting method relative to control; type: cell-based; settings: NAMALVA; method in brief: as §1
Target sequence in this assay (P40337 whole entry partner): as the sequence (P40337 whole entry) above
Target sequence in this assay (Q06187 2-659 limits assumed): as the sequence (Q06187 2-659 limits assumed) above

SMILES | Emax [1] | Tmax [2] | DC50 [3] | AUClast [4] | DC50 [5] | Emax [6]
Nc1ncnc2c1c(-c1ccc(Oc3ccccc3)cc1)nn2C1CCN(CCOCCOCC(=O)Nc2ccc3c(c2)C(=O)N(C2CCC(=O)NC2=O)C3=O)CC1 (configuration not stated) | 99% | 1.98 min | 6.2 nM | 10.2 ng·h/mL |  | 
Cc1ncsc1-c1ccc(CNC(=O)[C@@H]2C[C@@H](O)CN2C(=O)[C@H](C(C)C)N2Cc3ccccc3C2=O)c(OCCCOCCC(=O)N2CCC(n3nc(-c4ccc(Oc5ccccc5)cc4)c4c(N)ncnc43)CC2)c1 |  |  |  |  | > 1000 nM | 
Cc1ncsc1-c1ccc(CNC(=O)[C@@H]2C[C@@H](O)CN2C(=O)[C@@H](NC(=O)COCCOCCN2CCC(n3nc(-c4ccc(Oc5ccccc5)cc4)c4c(N)ncnc43)CC2)C(C)(C)C)cc1 |  |  |  |  | 374 nM | 49%
Cc1ncsc1-c1ccc(CNC(=O)[C@@H]2C[C@@H](O)CN2C(=O)[C@H](C(C)C)N2Cc3ccccc3C2=O)c(OCCCCOCCCCN2CCC(n3nc(-c4ccc(Oc5ccccc5)cc4)c4c(N)ncnc43)CC2)c1 |  |  |  |  | 162 nM | 50%

The next lines start with the values.

Emax [1] | Tmax [2] | DC50 [3] | AUClast [4] | DC50 [5] | Emax [6] | SMILES
95% | 1.98 min | 7.9 nM | 405 ng·h/mL |  |  | Nc1ncnc2c1c(-c1ccc(Oc3ccccc3)cc1)nn2C1CCN(CCOCCOCCOc2ccc3c(c2)CN(C2CCC(=O)NC2=O)C3=O)CC1 (configuration not stated)
91% | 1.98 min | 8.3 nM | 166 ng·h/mL |  |  | Nc1ncnc2c1c(-c1ccc(Oc3ccccc3)cc1)nn2C1CCN(CCOCCOCCOc2ccc3c(c2)C(=O)N(C2CCC(=O)NC2=O)C3=O)CC1 (configuration not stated)
